Data set [1] relates to RAW264.7. In words: Antiinflammatory activity in mouse RAW264.7 cells assessed as inhibition of LPS-induced nitric oxide production at 40 uM by griess assay relative to control. The data set is classed as functional. The gist of the method:
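LPS-stimulated RAW 264.7 mouse macrophages; nitric oxide production measured; single-concentration screen of inhibition relative to control. Dexamethasone as positive control.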
In general terms: Griess reagent forms a coloured azo dye with nitrite.

In data set [2] the test system is RAW264.7. In words: Antiinflammatory activity in mouse RAW264.7 cells assessed as inhibition of LPS-induced nitric oxide production by griess assay. The class given is functional, cell-based. The gist of the method:
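RAW 264.7 mouse macrophages induced with LPS; NO production measured over five test concentrations to derive IC50; means ± SD, n = 3; dexamethasone positive control.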

Data set [3] in a line: Cytotoxicity against mouse RAW264.7 cells assessed as survival rate at 200 uM measured in absence of LPS by MTT assay relative to control. The data set is classed as cell-based. Conditions: read-out: Survival. The gist of the method: (§1)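 RAW 264.7 mouse macrophages treated with compound at 200 μM, with or without 1 μg/mL LPS. Viability read by MTT and expressed as survival rate (%). Values are means ± SD, n = 3.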
On the technique in general: Formazan colour is commonly taken as a measure of viable cells.

Data set [4] in a line: Cytotoxicity against mouse RAW264.7 cells assessed as survival rate at 200 uM measured in presence of LPS by MTT assay relative to control. Conditions: read-out: Survival. The class given is cell-based. The gist of the method:
as §1

For the compound `CC(=O)O[C@@H]1C[C@]23C[C@@](C)(O)[C@H](CC[C@H]2[C@@](C)(O)[C@@H]2[C@@H](Cl)[C@H](O)C(C)(C)[C@@]12O)[C@H]3O`, the inhibition (in general, the percentage by which the read-out fell short of the control) at 40 µM in the data set with RAW264.7 [1] was greater than 50%. Also, the IC50 (usually the concentration that gives 50% inhibition) with RAW264.7 [2] is 5.8 µM. Besides, the viability at 200 µM in data set [3] was determined as 99.3%; in data set [4], 95.2%.

For the origin of these results see ChEMBL document CHEMBL4130603, “Anti-inflammatory Grayanane Diterpenoids from the Leaves of Rhododendron molle” (J Nat Prod, 2018).
